From ChEMBL document CHEMBL2163229, “Identifying novel adenosine receptor ligands by simultaneous proteochemometric modeling of rat and human bioactivity data” (J Med Chem, 2012) come the findings set out here.

pKi: −log10 of the molar value.

For one test, the target named is T1, Adenosine receptor A1 (Homo sapiens, UniProt P30542).
T1 sequence (P30542 whole entry): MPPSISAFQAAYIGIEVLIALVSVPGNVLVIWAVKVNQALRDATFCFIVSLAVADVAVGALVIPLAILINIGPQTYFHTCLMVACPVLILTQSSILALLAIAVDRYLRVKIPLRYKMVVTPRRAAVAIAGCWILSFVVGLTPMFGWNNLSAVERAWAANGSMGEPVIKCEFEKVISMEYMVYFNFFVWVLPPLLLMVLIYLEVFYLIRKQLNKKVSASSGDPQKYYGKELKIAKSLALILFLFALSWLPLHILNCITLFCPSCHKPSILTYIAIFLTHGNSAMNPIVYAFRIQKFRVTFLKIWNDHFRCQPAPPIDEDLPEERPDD
In words: Displacement of [3H]DPCPX from human adenosine A1 receptor expressed in CHO cells after 1 hr by scintillation counting. In kind it is cell-based. (In general: In a radioligand displacement assay an active substance lowers the binding of a labelled ligand.)

The target of test [1] is T2, Adenosine receptor A2a (Homo sapiens, UniProt P29274). In words: Displacement of [3H]ZM241385 from human adenosine A2A receptor expressed in HEK 293 cells after 2 hrs by scintillation counting. The test is classed as cell-based, HEK293.
The target in the next test is T3, Adenosine receptor A2b (Homo sapiens, UniProt P29275).
T3 sequence (P29275 whole entry): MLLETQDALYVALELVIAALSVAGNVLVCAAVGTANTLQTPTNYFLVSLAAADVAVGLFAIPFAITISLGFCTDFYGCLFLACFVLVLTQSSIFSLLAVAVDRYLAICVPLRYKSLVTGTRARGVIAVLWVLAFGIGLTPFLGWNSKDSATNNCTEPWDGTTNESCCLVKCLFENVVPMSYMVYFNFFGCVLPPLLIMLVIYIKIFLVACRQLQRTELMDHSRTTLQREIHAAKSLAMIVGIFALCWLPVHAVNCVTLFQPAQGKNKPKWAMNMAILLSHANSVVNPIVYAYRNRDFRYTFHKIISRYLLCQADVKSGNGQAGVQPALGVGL
In words: Displacement of [3H][…] from human adenosine A2B receptor expressed in CHO cells after 2 hrs by scintillation counting. In kind it is cell-based. Put shortly:
(§1)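 Stably transfected CHO membranes (15 μg protein) with 1.0 nM [3H]PSB603 final in 50 mM Tris·HCl pH 7.4, 1 U/mL ADA, 0.1% CHAPS, 2 h at 25 °C. Nonspecific binding with 100 μM NECA. GF/C filtration; washes in ice-cold Tris·HCl pH 7.4 plus 0.1% BSA. Ki by nonlinear regression using radioligand Ki of 0.41 nM.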

The next test deals with T4, Adenosine receptor A3 (Homo sapiens, UniProt P0DMS8).
T4 sequence (P0DMS8 whole entry): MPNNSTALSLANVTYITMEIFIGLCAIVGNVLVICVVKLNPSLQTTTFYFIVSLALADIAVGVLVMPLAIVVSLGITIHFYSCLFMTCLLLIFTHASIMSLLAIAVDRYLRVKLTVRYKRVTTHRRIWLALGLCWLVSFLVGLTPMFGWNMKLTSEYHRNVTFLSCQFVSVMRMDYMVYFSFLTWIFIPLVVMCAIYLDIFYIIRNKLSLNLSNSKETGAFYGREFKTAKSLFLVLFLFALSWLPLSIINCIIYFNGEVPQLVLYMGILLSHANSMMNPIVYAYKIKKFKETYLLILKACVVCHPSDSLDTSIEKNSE
In words: Displacement of [3H]PSB11 from human adenosine A3 receptor expressed in HEK 293 cells after 1 hr by scintillation counting. The test is classed as cell-based, HEK293.

Test [2] deals with T5, Adenosine receptor A1 (Homo sapiens) (UniProt P30542).
T5 sequence (whole entry): T1 sequence (P30542 whole entry)
In words: Displacement of [3H]DPCPX from human adenosine A1 receptor expressed in CHO cells at 10 uM after 1 hr by scintillation counting. In kind it is cell-based.

In test [3] the target is T6, Adenosine receptor A2b (Homo sapiens) (UniProt P29275).
T6 sequence (whole entry): T3 sequence (P29275 whole entry)
As to the kind of experiment: Displacement of [3H][…] from human adenosine A2B receptor expressed in CHO cells at 10 uM after 2 hrs by scintillation counting. In kind it is cell-based. Put shortly: as §1

The target in test [4] is T7, Adenosine receptor A3 (Homo sapiens) (UniProt P0DMS8).
T7 sequence (whole entry): T4 sequence (P0DMS8 whole entry)
As to the kind of experiment: Displacement of [3H]PSB11 from human adenosine A3 receptor expressed in HEK 293 cells at 10 uM after 1 hr by scintillation counting. The following applies: HEK293. In kind it is cell-based.

Test [5] concerns the target T2, Adenosine receptor A2a. As to the kind of experiment: Displacement of [3H]ZM241385 from human adenosine A2A receptor expressed in HEK 293 cells at 10 uM after 2 hrs by scintillation counting. In kind it is cell-based. As to conditions: HEK293.

T2 sequence (P29274 whole entry): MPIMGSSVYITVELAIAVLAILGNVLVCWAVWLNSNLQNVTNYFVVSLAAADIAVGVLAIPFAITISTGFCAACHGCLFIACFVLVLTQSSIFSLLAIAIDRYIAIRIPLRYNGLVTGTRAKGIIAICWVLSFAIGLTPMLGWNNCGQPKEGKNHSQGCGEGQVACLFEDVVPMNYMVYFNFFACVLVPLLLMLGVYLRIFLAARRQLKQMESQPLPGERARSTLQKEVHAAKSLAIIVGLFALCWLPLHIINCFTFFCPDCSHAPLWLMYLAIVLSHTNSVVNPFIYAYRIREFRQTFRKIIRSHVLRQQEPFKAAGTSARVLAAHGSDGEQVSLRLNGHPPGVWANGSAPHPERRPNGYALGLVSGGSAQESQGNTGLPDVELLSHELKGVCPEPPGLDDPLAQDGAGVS

As to `Nc1nc(-c2ccccc2)nc(-c2ccccc2O)n1`, the pKi at Adenosine receptor A1 is 8.14; on Adenosine receptor A2a [1] it was 7.37; at Adenosine receptor A2b it was 6.66; at Adenosine receptor A3 it was 6.36.
Turning to `COCc1cc(C)nc2sc(-c3nc(N)nc(N(C)C)n3)c(N)c12`, the inhibition was 35% in test [2], -5% in test [3] and 33% in test [4]. The pKi on Adenosine receptor A2a [1] was 5.80.
`COc1nc(N)c(C#N)c(-c2ccc3c(c2)OCO3)c1C#N`: the inhibition in test [3] was 32%; in test [4], 21%. Also, the pKi is 6.29 on Adenosine receptor A1 and 4.51 on Adenosine receptor A2a [1].
On to `C=CCn1c(=O)[nH]c2nc3cc(NC(C)=O)ccc3nc2c1=O`, for which the inhibition on Adenosine receptor A2a [5] is 42%; in test [3], 14%; in test [4], -3%. The compound also had a pKi at Adenosine receptor A1 of 5.49.
With `O=C(Cc1ccccc1)Nc1nn2c(-c3ccco3)nnc2s1`, the inhibition was 44% in test [2], -8% in test [3] and 3% in test [4]. Moreover, at Adenosine receptor A2a [1], the pKi is 5.29.
In the case of `N#Cc1cnc(N)nc1-c1ccccc1`, the inhibition in test [4] amounted to 13%. The pKi on Adenosine receptor A1 is 6.05; on Adenosine receptor A2a [1] it was 6.52.

For orientation: pKi means the negative decadic logarithm of the Ki, by convention in mol/L. Low values mean a large Ki, high ones a small Ki. The inhibition is the change of the read-out against control, counted positive when it falls.
